Assay results reported in paper PMC11774189 (RSC Advances, 2025).
Read-outs that look alike come from different tables or passages of the source.

Experiments:
[1] = tested on: Hek-293 human embryonic kidney cells; assay: MTT cytotoxicity assay, Hek-293 cells; type: cell-based; settings: for IC50: read-out: IC50, Hek-293; for fold lower cytotoxicity against Hek-293 cells than to A549: Hek-293 vs A549
[2] = tested on: KB (epidermoid carcinoma) cell line; assay: MTT cytotoxicity assay, KB cells; type: cell-based, human; settings: read-out: IC50, KB
[3] = tested on: A549 (non-small lung cancer) cell line; assay: MTT cytotoxicity assay, A549 cells; type: cell-based, human; settings: read-out: IC50, A549
[4] = tested on: MCF7 (breast cancer) cell line; assay: MTT cytotoxicity assay, MCF7 cells; type: cell-based, human; settings: read-out: IC50, MCF7
[5] = tested on: HepG2 (hepatoma carcinoma) cell line; assay: MTT cytotoxicity assay, HepG2 cells; type: cell-based, human; settings: read-out: IC50, HepG2
A549 cells [6] = assay: Annexin-V FITC and PI flow cytometry assay for apoptosis; type: cell-based, human; settings: 48 hours
In short: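 A549 cells seeded at 5×10^5 per 25 cm² flask, treated 48 h with test compound (0.45, 0.9, 1.8 μM), DMSO 1% vehicle or camptothecin 2 μM. Harvested, washed in cold PBS, resuspended in binding buffer, stained with annexin V plus PI (1 mg mL⁻¹ stock), 15 min at 37 °C, diluted in binding buffer, analysed by flow cytometry. Quadrants: live, early apoptotic, late apoptotic, necrotic.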

A549 cells [7] = assay: Cell cycle analysis by PI flow cytometry; type: cell-based, human; settings: 24 hours
In short: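 A549 cells seeded at 3×10^5 per 25 cm² flask; exposed 24 h to test compound (0.45, 0.9, 1.8 μM) or DMSO 0.5%. Cells washed twice in PBS, fixed in ice-cold 70% ethanol at –20 °C for 2 h, pelleted, treated with RNase A (2.5 mg mL⁻¹) 15 min at 37 °C, stained 30 min with PI (1 mg mL⁻¹ stock), then flow cytometry for phase distribution.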

O=C1OCC2=C1C1(C(=O)Nc3ccc(Cl)cc31)C1=C(N2)C(=O)c2ccccc2C1=O (stereo not drawn) [Compound 7b, 5′-Chloro-3H-spiro[benzo[g]furo[3,4-b]quinoline-11,3′-indoline]-1,2′,5,10(4H)-tetraone]
IC50 ([1]; Homo sapiens, HEK293, 72 h): 3.32 ± 0.33 µM
IC50 ([2]; Homo sapiens, KB, 72 h): 3.15 ± 0.21 µM
IC50 ([3]; Homo sapiens, A549, 72 h): 1.41 ± 0.12 µM
IC50 ([4]; Homo sapiens, MCF7, 72 h): 4.2 ± 0.5 µM
IC50 ([5]; Homo sapiens, HepG2, 72 h): 2.32 ± 0.31 µM

O=C1OCC2=C1C1(C(=O)Nc3ccccc31)C1=C(N2)C(=O)c2ccccc2C1=O (stereo not drawn) [Compound 7a, 3H-Spiro[benzo[g]furo[3,4-b]quinoline-11,3′-indoline]-1,2′,5,10(4H)-tetraone]
IC50 ([1]; Homo sapiens, HEK293, 72 h): 4.89 ± 0.44 µM
IC50 ([2]; Homo sapiens, KB, 72 h): 5.33 ± 0.62 µM
IC50 ([3]; Homo sapiens, A549, 72 h): 1.98 ± 0.16 µM
IC50 ([4]; Homo sapiens, MCF7, 72 h): 1.95 ± 0.21 µM
IC50 ([5]; Homo sapiens, HepG2, 72 h): 5.33 ± 0.62 µM

Cc1c2ccncc2c(C)c2c1[nH]c1ccccc12 [Ellipticine, reference compound]
IC50 ([1]; Homo sapiens, HEK293, 72 h): 5.64 ± 0.32 µM
IC50 ([3]; Homo sapiens, A549, 72 h): 1.34 ± 0.08 µM
IC50 ([4]; Homo sapiens, MCF7, 72 h): 2.07 ± 0.16 µM
IC50 ([5]; Homo sapiens, HepG2, 72 h): 2.07 ± 0.12 µM

4′,6′-Dimethyl-3H-spiro[benzo[g]furo[3,4-b]quinoline-11,3′-indoline]-1,2′,5,10(4H)-tetraone [Compound 7g]
IC50 ([1]; MTT, 3 days incubation): 7.27 ± 0.78 µM
IC50 ([2]; MTT, 3 days incubation): 4.85 ± 0.41 µM
IC50 ([3]; MTT, 3 days incubation): 1.67 ± 0.17 µM
IC50 ([4]; MTT, 3 days incubation): 2.62 ± 0.22 µM
IC50 ([5]; MTT, 3 days incubation): 6.74 ± 0.68 µM

O=C1OCC2=C1C1(C(=O)N(Cc3ccc(Cl)cc3)c3ccccc31)C1=C(N2)C(=O)c2ccccc2C1=O (stereo not drawn) [Compound 7j, 1′-(4-Chlorobenzyl)-3H-spiro[benzo[g]furo[3,4-b]quinoline-11,3′-indoline]-1,2′,5,10(4H)-tetraone]
IC50 ([1]; Homo sapiens, HEK293, 72 h): 10.3 ± 1.06 µM
IC50 ([2]; Homo sapiens, KB, 72 h): 5.6 ± 0.49 µM
IC50 ([3]; Homo sapiens, A549, 72 h): 6.54 ± 0.69 µM
IC50 ([4]; Homo sapiens, MCF7, 72 h): 4.09 ± 0.41 µM
IC50 ([5]; Homo sapiens, HepG2, 72 h): 5.78 ± 0.61 µM

O=C1OCC2=C1C1(C(=O)N(Cc3ccc(Br)cc3F)c3ccccc31)C1=C(N2)C(=O)c2ccccc2C1=O (stereo not drawn) [Compound 7k, 1′-(4-Bromo-2-fluorobenzyl)-3H-spiro[benzo[g]furo[3,4-b]quinoline-11,3′-indoline]-1,2′,5,10(4H)-tetraone]
IC50 ([1]; Homo sapiens, HEK293, 72 h): > 28 µM
IC50 ([2]; Homo sapiens, KB, 72 h): 27.3 ± 2.15 µM
IC50 ([3]; Homo sapiens, A549, 72 h): 14 ± 1.59 µM
IC50 ([4]; Homo sapiens, MCF7, 72 h): 15.1 ± 1.59 µM
IC50 ([5]; Homo sapiens, HepG2, 72 h): 20.9 ± 2.36 µM

O=C1OCC2=C1C1(C(=O)Nc3ccc(Br)cc31)C1=C(N2)C(=O)c2ccccc2C1=O (stereo not drawn) [Compound 7d, 5′-Bromo-3H-spiro[benzo[g]furo[3,4-b]quinoline-11,3′-indoline]-1,2′,5,10(4H)-tetraone]
IC50 ([1]; Homo sapiens, HEK293, 72 h): 3.52 ± 0.37 µM
IC50 ([2]; Homo sapiens, KB, 72 h): 4.75 ± 0.41 µM
IC50 ([3]; Homo sapiens, A549, 72 h): 1.62 ± 0.17 µM
IC50 ([4]; Homo sapiens, MCF7, 72 h): 2.07 ± 0.26 µM
IC50 ([5]; Homo sapiens, HepG2, 72 h): 4.34 ± 0.41 µM

O=C1OCC2=C1C1(C(=O)N(Cc3ccc(C(F)(F)F)cc3)c3ccc(Cl)cc31)C1=C(N2)C(=O)c2ccccc2C1=O (stereo not drawn) [Compound 7l, 5′-Chloro-1′-(4-(trifluoromethyl)benzyl)-3H-spiro[benzo[g]furo[3,4-b]quinoline-11,3′-indoline]-1,2′,5,10(4H)-tetraone]
IC50 ([1]; Homo sapiens, HEK293, 72 h): > 27.7 µM
IC50 ([2]; Homo sapiens, KB, 72 h): 17.8 ± 1.68 µM
IC50 ([3]; Homo sapiens, A549, 72 h): 5.93 ± 0.64 µM
IC50 ([4]; Homo sapiens, MCF7, 72 h): 13.4 ± 1.23 µM
IC50 ([5]; Homo sapiens, HepG2, 72 h): 15.1 ± 1.7 µM

Cc1ccc2c(c1)C1(C(=O)N2)C2=C(COC2=O)NC2=C1C(=O)c1ccccc1C2=O (stereo not drawn) [Compound 7c, 5′-Methyl-3H-spiro[benzo[g]furo[3,4-b]quinoline-11,3′-indoline]-1,2′,5,10(4H)-tetraone]
IC50 ([1]; Homo sapiens, HEK293, 72 h): 3.89 ± 0.4 µM
IC50 ([2]; Homo sapiens, KB, 72 h): 3.46 ± 0.33 µM
IC50 ([3]; Homo sapiens, A549, 72 h): 1.91 ± 0.2 µM
IC50 ([4]; Homo sapiens, MCF7, 72 h): 4.17 ± 0.48 µM
IC50 ([5]; Homo sapiens, HepG2, 72 h): 4.02 ± 0.45 µM

O=C1OCC2=C1C1(C(=O)N(Cc3ccccc3)c3ccccc31)C1=C(N2)C(=O)c2ccccc2C1=O (stereo not drawn) [Compound 7h, 1′-Benzyl-3H-spiro[benzo[g]furo[3,4-b]quinoline-11,3′-indoline]-1,2′,5,10(4H)-tetraone]
IC50 ([1]; Homo sapiens, HEK293, 72 h): 2.72 ± 0.19 µM
IC50 ([2]; Homo sapiens, KB, 72 h): 3.96 ± 0.34 µM
IC50 ([3]; Homo sapiens, A549, 72 h): 1.71 ± 0.19 µM
IC50 ([4]; Homo sapiens, MCF7, 72 h): 3.73 ± 0.38 µM
IC50 ([5]; Homo sapiens, HepG2, 72 h): 4.24 ± 0.38 µM

O=C1OCC2=C1C1(C(=O)Nc3c(Br)cc(Br)cc31)C1=C(N2)C(=O)c2ccccc2C1=O (stereo not drawn) [Compound 7f, 5′,7′-Dibromo-3H-spiro[benzo[g]furo[3,4-b]quinoline-11,3′-indoline]-1,2′,5,10(4H)-tetraone]
fold lower cytotoxicity against Hek-293 cells than to A549 [1]: about 7 fold
IC50 ([1]; Homo sapiens, HEK293, 72 h): 6.7 ± 0.57 µM
IC50 ([2]; Homo sapiens, KB, 72 h): 1.99 ± 0.22 µM
% early apoptosis cells (Q2-4) (A549 cells [6]; A549, 0.45 μM): 1.76%
% late apoptosis cells (Q2-2) (A549 cells [6]; A549, 0.45 μM): 1.26%
% necrotic cells (Q2-1) (A549 cells [6]; A549, 0.45 μM): 0.64%
% total apoptosis cells (A549 cells [6]; A549, 0.45 μM): 3.02%
% early apoptosis cells (Q2-4) (A549 cells [6]; A549, 0.9 μM): 3.13%
% late apoptosis cells (Q2-2) (A549 cells [6]; A549, 0.9 μM): 1.83%
% necrotic cells (Q2-1) (A549 cells [6]; A549, 0.9 μM): 0.94%
% early apoptosis cells (Q2-4) (A549 cells [6]; A549, 1.8 μM): 12.68%
% late apoptosis cells (Q2-2) (A549 cells [6]; A549, 1.8 μM): 6.72%
% necrotic cells (Q2-1) (A549 cells [6]; A549, 1.8 μM): 2.53%
% total apoptosis cells (A549 cells [6]; A549, 1.8 μM): 19.4%
IC50 ([3]; Homo sapiens, A549, 72 h): 0.9 ± 0.09 µM
% G0/G1 (A549 cells [7]; A549, 0.45 μM): 36.01%
% G2/M (A549 cells [7]; A549, 0.45 μM): 13.49%
% S (A549 cells [7]; A549, 0.45 μM): 47.96%
% G0/G1 (A549 cells [7]; A549, 0.9 μM): 26.63%
% G2/M (A549 cells [7]; A549, 0.9 μM): 4.17%
% S (A549 cells [7]; A549, 0.9 μM): 67.93%
% G0/G1 (A549 cells [7]; A549, 1.8 μM): 20.81%
% G2/M (A549 cells [7]; A549, 1.8 μM): 13.61%
% S (A549 cells [7]; A549, 1.8 μM): 63.88%
IC50 ([4]; Homo sapiens, MCF7, 72 h): 1.84 ± 0.17 µM
IC50 ([5]; Homo sapiens, HepG2, 72 h): 3.28 ± 0.39 µM

O=C1OCC2=C1C1(C(=O)N(Cc3ccc(C(F)(F)F)cc3)c3ccccc31)C1=C(N2)C(=O)c2ccccc2C1=O (stereo not drawn) [Compound 7i, 1′-(4-(Trifluoromethyl)benzyl)-3H-spiro[benzo[g]furo[3,4-b]quinoline-11,3′-indoline]-1,2′,5,10(4H)-tetraone]
IC50 ([1]; Homo sapiens, HEK293, 72 h): 4.04 ± 0.42 µM
IC50 ([2]; Homo sapiens, KB, 72 h): 4.65 ± 0.44 µM
IC50 ([3]; Homo sapiens, A549, 72 h): 7.37 ± 0.83 µM
IC50 ([4]; Homo sapiens, MCF7, 72 h): 3.72 ± 0.35 µM
IC50 ([5]; Homo sapiens, HepG2, 72 h): 4.5 ± 0.48 µM

CC[C@@]1(O)C(=O)OCc2c1cc1n(c2=O)Cc2cc3ccccc3nc2-1 [Camptothecin, reference compound]
% early apoptosis cells (Q2-4) (A549 cells [6]; A549, 2 μM): 30.71%
% late apoptosis cells (Q2-2) (A549 cells [6]; A549, 2 μM): 11.05%
% necrotic cells (Q2-1) (A549 cells [6]; A549, 2 μM): 1.99%
% total apoptosis cells (A549 cells [6]; A549, 2 μM): 41.76%

Cc1ccc2c(c1)N(Cc1ccc(Br)cc1F)C(=O)C21C2=C(COC2=O)NC2=C1C(=O)c1ccccc1C2=O (stereo not drawn) [Compound 7m, 1′-(4-Bromo-2-fluorobenzyl)-6′-methyl-3H-spiro[benzo[g]furo[3,4-b]quinoline-11,3′-indoline]-1,2′,5,10(4H)-tetraone]
IC50 ([1]; Homo sapiens, HEK293, 72 h): > 65 µM
IC50 ([2]; Homo sapiens, KB, 72 h): 51.7 ± 1.78 µM
IC50 ([3]; Homo sapiens, A549, 72 h): 13.3 ± 0.7 µM
IC50 ([4]; Homo sapiens, MCF7, 72 h): 19.9 ± 0.89 µM
IC50 ([5]; Homo sapiens, HepG2, 72 h): 47.5 ± 2.15 µM

O=C1OCC2=C1C1(C(=O)N(Cc3ccc(C(F)(F)F)cc3)c3cc(Br)c(Br)cc31)C1=C(N2)C(=O)c2ccccc2C1=O (stereo not drawn) [Compound 7n, 5′,6′-Dibromo-1′-(4-(trifluoromethyl)benzyl)-3H-spiro[benzo[g]furo[3,4-b]quinoline-11,3′-indoline]-1,2′,5,10(4H)-tetraone]
fold lower cytotoxicity against Hek-293 cells than to A549 [1]: ~22 fold
fold lower cytotoxicity against Hek-293 cells than to MCF7 ([1]; Hek-293 vs MCF7): about 11 fold
IC50 ([1]; Homo sapiens, HEK293, 72 h): 22.9 ± 2.2 µM
IC50 ([2]; Homo sapiens, KB, 72 h): 4.36 ± 0.4 µM
IC50 ([3]; Homo sapiens, A549, 72 h): 1.03 ± 0.13 µM
IC50 ([4]; Homo sapiens, MCF7, 72 h): 2.11 ± 0.24 µM
IC50 ([5]; Homo sapiens, HepG2, 72 h): 6.74 ± 0.73 µM
